Bioassay records as filed in PubChem.
An excerpt weighted towards active compounds, which were near 8.2% of everything screened.
SF-1 act = activates the human nuclear receptor SF-1; actives 1.9% (n = 65,000); Q13285; CHO-K1 Gal4-SF-1 LBD luciferase reporter; % increase over DMSO SF-1-specific signal; AID 522; activation, % at 10 µM;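 active means activation above the mean activation of all tested compounds plus 3 SD, cut at about 50% in these data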
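Assay system: CHO-K1 cells co-transfected with Gal4 DBD–human SF-1 LBD, 5xGal4 luciferase reporter; doses: 10 µM only; incubation: 20 h compound exposure at 37 °C after 1 h cell settling; signal: luciferase light emission; evaluation: percent activation versus DMSO; repeats: one test per compound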
M1 agonist = agonists of M1 muscarinic receptor | CHO-M1 cells, Fluo-4 calcium fluorescence, agonist mode; stronger effect = higher value | B-score at 10 µM | actives 3% (n = 64,000) | AID 626;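 active means fluorescence rise, raw or as B-score row- and column-corrected plate score, outside the 99.7% band of its plate's samples, either direction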
M1 antag = antagonists of rat M1 muscarinic receptor | P08482 | CHO-M1 cells, Fluo-4 calcium, ACh EC80 antagonist mode; stronger effect = lower value | B-score at 10 µM | actives 3.4% (n = 64,000) | AID 628;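 active means calcium fluorescence response, raw or row-and-column corrected B-score, differing from the plate sample mean either way at a set confidence level, mostly lower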
Target sequence (P08482 whole entry, looked up): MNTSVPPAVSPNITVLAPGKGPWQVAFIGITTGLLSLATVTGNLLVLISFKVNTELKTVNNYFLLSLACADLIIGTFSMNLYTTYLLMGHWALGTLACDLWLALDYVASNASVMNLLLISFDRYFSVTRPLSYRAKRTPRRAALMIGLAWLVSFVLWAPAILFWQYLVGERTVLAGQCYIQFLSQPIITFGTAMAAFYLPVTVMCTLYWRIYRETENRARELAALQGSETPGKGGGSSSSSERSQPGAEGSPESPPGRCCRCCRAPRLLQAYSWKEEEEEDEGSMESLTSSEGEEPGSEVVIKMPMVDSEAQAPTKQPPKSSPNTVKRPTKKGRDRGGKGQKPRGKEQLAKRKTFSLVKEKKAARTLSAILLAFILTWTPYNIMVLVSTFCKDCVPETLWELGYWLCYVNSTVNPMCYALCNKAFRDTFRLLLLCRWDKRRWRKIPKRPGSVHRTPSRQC
HePTP inh = inhibitors of human HePTP phosphatase; actives 0.64% (n = 110,000); P35236; recombinant HePTP phosphatase activity, OD absorbance; inhibition, % at 20 µM; AID 521; in the data active means inhibition above about 50%; inconclusive means no clear call, values can overlap the other calls;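 further: plate controls were vehicle for no effect and reference inhibitor for full effect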
D1 mod = allosterically modulates the human D1 dopamine receptor | P21728 | HEK293 D1, CRE-luciferase, dopamine EC30 potentiation; actives deviate in either direction | B-score at 10 µM | actives 5.9% (n = 58,000) | AID 641;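 active means luminescence count or its row- and column-corrected plate score outside the 99.7% band of the plate's sample wells, on either side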
RORA act = RORA (human) activation; P35398; activation, % at 10 µM; actives 1.5% (n = 65,000); CHO-K1 Gal4-RORA LBD luciferase reporter, luminescence; percent increase over mock-subtracted basal signal;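 active means activation above the mean of all tested compounds plus 3 SD, cut at about 49% in these data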;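 further: 0% = DMSO-treated RORA cells and 100% = added signal equal to DMSO minus mock-transfected cells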
M1 agonist conf = confirmation of rat M1 muscarinic receptor agonists; shares compounds with M1 agonist; CHO-M1 cells, Fluo-4 calcium fluorescence, agonist mode; actives lie on both sides; fluorescence change (max-min) at 10 µM; actives 19% (n = 1,700);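 active means fluorescence change differs from the solvent-only DMSO control mean at a set confidence level in both duplicate runs; inconclusive means differs from solvent-only control mean in just one of two runs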;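 further: an EC20 dose of acetylcholine follows compound addition during the same imaging run; raw fluorescence intensity difference in instrument units with no normalization to controls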
M4 ag counter = counter-screen for M1 agonists: activity at rat M4 receptor. shares compounds with M1 agonist. CHO M4/Gqi5 cells, Fluo-4 calcium fluorescence, agonist mode; actives lie on both sides. fluorescence change (max-min) at 10 µM. actives 9% (n = 1,700). AID 1741;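 active means fluorescence change differing from the plate's solvent-only control wells at 99.7% confidence in both duplicates, whether higher or lower; inconclusive means differs from solvent controls in only one of two duplicates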
Active calls of the source: *; ? = inconclusive; / = no result given.

SMILES	SF-1 act	M1 agonist	M1 antag	HePTP inh	D1 mod	RORA act	M1 agonist conf	M4 ag counter
O=C(Nc1ccccc1)N1CCN(c2nc3ccccc3s2)CC1	-12.6	4.66*	1.21	4.5	0.215	-6.8	-5.79	-12.9
Cn1c(CCNC(=O)c2ccco2)nc2cc(NC(=O)NC3CCCCC3)ccc21	2.4	0.0182	0.429	1.1	-0.664	7.0	/	/
N=c1c(C(=O)NCc2ccc(F)cc2)cc2c(=O)n3ccccc3nc2n1CC1CCCO1 (stereo not given)	10.9	3.71*	-0.973	-2.4	-1.71	-13.8	90.2*	?
COc1ccc(CC(=O)N=Nc2c(O)n(CN3CCN(C)CC3)c3ccccc23)cc1	/	/	/	-11.2	/	/	/	/
COCCNC(=O)C(c1ccc(C)o1)N(CC1CCCO1)C(=O)Cn1nnc2ccccc21 (stereo not given)	3.1	1.86*	-0.0315	5.1	/	-9.9	?	-49.8
Cc1ccccc1S(=O)(=O)Cc1ccc(C(=O)N2CCN(c3cccc(C)c3C)CC2)o1	-81.7	9.65*	-0.631	4.0	-4.33	-44.1	?	-31.3
Cc1ccc(OCC(=O)NCc2ccc3c(c2)OCO3)c(Br)c1	/	/	/	1.8	/	/	/	/
Cn1c(C(=O)NC2CCCCC2)cc2c(=O)n(C)c3ccccc3c21	-9.6	3.81*	0.172	3.4	-0.446	2.3	?	?
CCOC(=O)N1CCC(N2Cc3cccc(C(=O)NCc4ccc5c(c4)OCO5)c3C2=O)CC1	-4.1	/	/	9.8	1.44	-30.6	/	/
O=C1CCN(C(=O)c2ccccc2)C2CCCCC12 (stereo not given)	-6.6	-0.0278	0.683	-5.6	0.329	-8.5	/	/
CC(C(=O)NCC1CCCO1)n1cccc1C(=O)c1ccccc1 (stereo not given)	-19.2	20.9*	2.26*	9.3	-0.61	-10.8	-10.5	?
Cc1cc(OCC(=O)Nc2ccc(NC(=O)c3ccco3)cc2)ccc1Cl	/	/	/	-9.3	/	/	/	/
O=C1c2ccccc2C(=O)c2c1cccc2S(=O)(=O)Nc1ccc(Cl)cc1	/	/	/	-1.8	/	/	/	/
COCCn1c(SCC(=O)Nc2sc(C)c(C)c2C#N)nnc1C(C)C	14.2	0.896	-0.229	-4.2	0.664	3.4	/	/
Cc1ccc(-n2c(C)cc(C(=O)CSc3nncs3)c2C)cc1	-9.4	1.51	-2.02	-3.7	/	29.4	/	/
O=C1C=C(c2cccs2)CC(c2cccs2)C1n1cnc([N+](=O)[O-])c1 (stereo not given)	/	/	/	-2.1	/	/	/	/
Cc1ccc(N(CC(=O)Nc2cccc(C(F)(F)F)c2)S(=O)(=O)c2ccc(F)cc2)cc1	/	/	/	3.2	/	/	/	/
CCCCn1nnc(NC(=O)c2ccc(-c3ccccc3)cc2)n1	7.1	0.349	0.119	3.0	-0.108	-11.2	/	/
COc1ccccc1N1CCN(C(=O)CSc2nc3ccccc3c(=O)n2CC2CCCO2)CC1 (stereo not given)	16.2	9.71*	-2.56	2.3	-1.46	-17.3	-1.53	-6.15
CCc1ccccc1S(=O)(=O)Cc1ccc(C(=O)N2CCN(c3ccccc3OC)CC2)o1	-13.4	7.19*	-0.28	1.6	-2.43*	-17.7	-15.6	?
COc1ccc(-c2noc(-c3ccccc3C(=O)NCc3ccco3)n2)cc1OC	-6.7	4.66*	-0.235	7.4	-0.855	-18.7	-15.5	-27.1
Nc1nc(NC(=O)Cc2ccccc2)nn1-c1ccccc1	2.6	-0.786	-0.315	6.1	/	-6.2	/	/
Cn1nc(C(=O)NCc2ccccn2)c2ccccc2c1=O	-6.7	0.0399	0.14	-5.5	1.18	3.1	/	/
CN(Cc1ccccc1)c1ncnc2c1cnn2-c1ccccc1	23.1	-1.11	-0.856	0.9	0.838	42.9	/	/
CCOC(=O)N1CCC(NC(=O)C2CCCN(Cc3nc(-c4cccc(Cl)c4)oc3C)C2)CC1 (stereo not given)	-57.9	10*	-4.35*	6.5	-2.27	-63.3	-5.44	-56.5
SMILES	SF-1 act	M1 agonist	M1 antag	HePTP inh	D1 mod	RORA act	M1 agonist conf	M4 ag counter
COc1ccc(-n2c(C)cc(C(=O)COC(=O)Cn3cnc4ccccc43)c2C)cc1	3.0	5.49*	-3.36*	4.4	-1.94	-0.2	?	-36.6
COc1ccc(CCNc2c(C)c(C)nc3ncnn23)cc1	-81.1	3.25*	-1.18*	5.5	-1.26	-78.1	15.2	-37.6
CC1(C)NC(=O)N(CC(O)CNC23CC4CC(CC(C4)C2)C3)C1=O (stereo not given)	6.4	-0.053	-0.184	4.1	0.987	8.6	/	/
COc1ccc(OC)c(N2C(=O)c3ccc(OC)c(OC)c3C2=O)c1	/	/	/	2.2	/	/	/	/
OC(COc1ccccc1Cl)CN1CCN(CC(O)COc2ccccc2Cl)CC1 (stereo not given)	17.9	5.23*	-0.49	-1.7	-6.27*	15.1	-13.2	?
CCN(CC)CCOC(=O)c1cccc(Cl)c1	-5.1	-0.121	-0.98	0.6	-0.0238	-6.8	/	/
CCCN(CCC)c1nc(C)cc(C(C#N)c2nc3ccccc3o2)n1 (stereo not given)	-10.6	6.44*	0.189	-1.1	0.159	-6.4	4.7	-23.9
CC(C)c1nc2oc3c(NCC4CCCO4)ncnc3c2c2c1COC(C)(C)C2 (stereo not given)	-3.0	4.5*	-0.0586	-10.7	12.2*	-11.0	-25.9	-41.6
Cc1ccc(C(=O)N2CCN(S(C)(=O)=O)C2)cc1	-16.4	4.01*	1.13	5.6	-0.399	-13.0	?	-59.6
COCCn1c(N)c(C(=O)NCC2CCCO2)c2nc3ccccc3nc21 (stereo not given)	-1.5	7.79*	-0.55	3.2	0.751	9.6	-25.8*	?
CCn1c(SCC(=O)N2CCCc3ccccc32)nc2ccccc2c1=O	-18.1	3.11*	0.438	1.5	1.55	-15.7	-6.22	-47.1
CC(C)(C)C1=Nn2c(nnc2-c2ccco2)SC1	-1.4	-0.232	0.645	8.3	/	-10.3	/	/
CCC1CCc2c(sc(NC(=O)Cc3ccccc3)c2C(=O)OC)C1 (stereo not given)	/	/	/	-0.5	/	/	/	/
COC(=O)N(C)c1nc2ccccc2s1	21.3	0.174	0.119	-10.9	4.28	39.1	/	/
CCOC(=O)c1c(NC(=O)c2ccc(C)o2)sc2c1CCCCCC2	/	/	/	-11.3	/	/	/	/
Cn1cccc1Cc1nnc(SCC(=O)Nc2nc3ccccc3s2)n1CCc1ccccc1	14.4	0.0731	-0.0552	-3.6	-0.471	6.3	/	/
COCCNC(=O)c1ccccc1NC(=O)c1ccc(OC)c(OC)c1	0.4	31.2*	0.679	-3.9	2.07	-3.6	-30.8*	-93.9*
COc1ccc2c(C=Nc3c(C)n(C)n(-c4ccccc4)c3=O)c(O)n(Cc3ccco3)c(=O)c2c1	-6.8	9.53*	-2.19*	-3.2	0.829	-11.3	11.4	-8.68
COc1ccc2c(=O)c(C(=O)NCCc3ccc(OC)c(OC)c3)c[nH]c2c1	-1.0	4.89*	-0.919	7.4	1.88	4.3	?	?
Cc1nn(C)c(C)c1CN(C)C(=O)c1cnn2c1NC(c1ccccc1)CC2C(F)(F)F (stereo not given)	-11.4	-3.3*	-0.624	6.7	-0.263	-17.7	-26*	?
CCCCCCn1c(SCCN2CCOCC2)nc2c1c(=O)[nH]c(=O)n2C	-2.3	1.23	-0.0785	10.8	/	-15.3	/	/
O=S(=O)(NCC(c1cccnc1)N1CCOCC1)c1cccs1 (stereo not given)	-8.2	0.294	-0.845	/	/	8.5	/	/
